These results are taken from ChEMBL document CHEMBL4038302, “Fibroblast Activation Protein α Activated Tripeptide Bufadienolide Antitumor Prodrug with Reduced Cardiotoxicity” (J Med Chem, 2017).

For data set [1], the system named is Mus musculus. Nature of the data set: Cardiotoxicity in BALB/C nude mouse xenografted with human MDA-MB-231 cells assessed as change in left ventricular internal diastole dimension at 12 umol/kg, iv administered starting on day 5 measured after day 22 by echocardiography. It is filed as toxicity, organism-based. Conditions: in vivo. In outline: (§1)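 Same MDA-MB-231 xenograft mice, given daily iv doses in 5% HS15 from day 5. After 22 days of dosing, transthoracic echocardiography with a 21 MHz transducer under 1.5% isoflurane, supine. M-mode images taken from the parasternal short-axis view at the papillary muscle; IVSd, IVSs, LVIDd and LVIDs derived, n = 6.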

The subject of data set [2] is Mus musculus. Nature of the data set: Toxicity in BALB/C nude mouse xenografted with human MDA-MB-231 cells assessed as abnormal food intake at 12 umol/kg, iv administered starting on day 5 measured after day 22. The format is organism-based. Conditions: in vivo. In general terms: A xenograft is tissue or cells of one species grown in another, often human tumour cells in immunodeficient mice.

Data set [3] concerns Mus musculus. Nature of the data set: Acute toxicity in Kunming mouse assessed as mortality at 12 umol/kg, iv after 8 hrs post dose. Conditions: in vivo. The format is organism-based.
Data set [4] is described as follows: Acute toxicity in iv dosed Kunming mouse measured less than 4 hrs post dose. The format is organism-based. Conditions: in vivo. A digest of the protocol: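 Kunming mice (22.0−28.0 g), half male and half female, 10 groups of n = 10. Single iv dose on day 1 across five levels per compound (prodrug 29.98–50.00 μmol/kg; arenobufagin 4.50–8.00 μmol/kg). Watched continuously for 8 h for abnormal behaviour and deaths, then intermittently for 2 weeks, and sacrificed day 14. LD50 by Bliss method.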

The test system of data set [5] is Mus musculus. Nature of the data set: Toxicity in BALB/C nude mouse xenografted with human MDA-MB-231 cells assessed as body weight change at 12 umol/kg, iv administered starting on day 5 measured after day 22. The format is organism-based. Conditions: in vivo.
Data set [6] deals with Mus musculus. Nature of the data set: Cardiotoxicity in BALB/C nude mouse xenografted with human MDA-MB-231 cells assessed as cytoplasmic vacuolization at 12 umol/kg, iv administered starting on day 5 measured after day 22 by hematoxylin-eosin staining-based assay. The format is toxicity, organism-based. Conditions: in vivo. In outline: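 Tissues from dosed xenograft mice fixed for 24 h and paraffin-embedded. Sections of 5 μm, H&E stained; heart, liver, spleen, lung, kidney and femur examined by a pathologist blind to treatment.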

The nature of data set [7]: Safety index, ratio of test compound LD50 to arenobufagin LD50 for Kunming mouse. The format is ADME. The conditions noted are these: in vivo. A digest of the protocol:
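LD50 from single-dose iv acute toxicity in Kunming mice (five dose levels per compound, n = 10 per group, 14-day observation), calculated by Bliss method; ratio taken against arenobufagin LD50.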

Data set [8] has as its system Mus musculus. Nature of the data set: Cardiotoxicity in BALB/C nude mouse xenografted with human MDA-MB-231 cells assessed as change in interventricular septal systole dimension at 12 umol/kg, iv administered starting on day 5 measured after day 22 by echocardiography. It is filed as toxicity, organism-based. The conditions noted are these: in vivo. In outline:
as §1

Data set [9] deals with MDA-MB-231. Nature of the data set: Antitumor activity against human MDA-MB-231 cells xenografted in BALB/C nude mouse assessed as decrease in tumor weight at 4 umol/kg, iv administered starting on day 5 measured after day 22. The format is functional, organism-based. In outline:
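Female BALB/C mice inoculated subcutaneously in the back with 1 × 10^7 MDA-MB-231 cells in Matrigel–PBS (1:1). From day 5, daily iv dosing in 5% Solutol-HS15 vehicle, with a vehicle control group. Tumours measured by caliper every 2 days (v = 0.5 × a × b²); tumour weight as mean ± SEM, n = 6, one-way ANOVA with Tukey's test.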

The test system of data set [10] is MDA-MB-231. Nature of the data set: Antiproliferative activity against human MDA-MB-231 cells transfected with pCMV6 incubated for 48 hrs by MTT assay. It is filed as functional, cell-based. Conditions: MDA-MB-231, 48 h. A digest of the protocol:
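Cells grown in DMEM with 10% FBS and 1% penicillin-streptomycin at 37 °C, 5% CO2; 10% heat-inactivated FBS used during cytotoxicity testing to exclude serum FAP activity. Viability read by MTT; IC50 as mean ± SEM of at least three independent experiments. Transfected lines were made from MDA-MB-231 with human FAPα plasmid or empty pCMV6-Entry vector and checked by Western blot at 48 h.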
Background: Tetrazolium dyes change colour on reduction, which living cells bring about.

The test system of data set [11] is MDA-MB-231. Nature of the data set: Induction of apoptosis in human MDA-MB-231 cells xenografted in BALB/C nude mouse at 4 umol/kg, iv administered starting on day 5 measured after day 22 by tunnel assay relative to control. Conditions: in the assay text read “12 umol/kg” for “4 umol/kg”. It is filed as functional. In outline:
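Paraffin tumour sections from dosed xenograft mice stained by in situ cell death detection (TUNEL), examined blind to treatment. Percentage of apoptotic cells quantified by image analysis. Mean ± SEM, n = 6, versus the 5% HS15 control.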

The target in data set [12] is T1, Prolyl endopeptidase FAP (Homo sapiens, UniProt Q12884).
T1 sequence (Q12884 whole entry): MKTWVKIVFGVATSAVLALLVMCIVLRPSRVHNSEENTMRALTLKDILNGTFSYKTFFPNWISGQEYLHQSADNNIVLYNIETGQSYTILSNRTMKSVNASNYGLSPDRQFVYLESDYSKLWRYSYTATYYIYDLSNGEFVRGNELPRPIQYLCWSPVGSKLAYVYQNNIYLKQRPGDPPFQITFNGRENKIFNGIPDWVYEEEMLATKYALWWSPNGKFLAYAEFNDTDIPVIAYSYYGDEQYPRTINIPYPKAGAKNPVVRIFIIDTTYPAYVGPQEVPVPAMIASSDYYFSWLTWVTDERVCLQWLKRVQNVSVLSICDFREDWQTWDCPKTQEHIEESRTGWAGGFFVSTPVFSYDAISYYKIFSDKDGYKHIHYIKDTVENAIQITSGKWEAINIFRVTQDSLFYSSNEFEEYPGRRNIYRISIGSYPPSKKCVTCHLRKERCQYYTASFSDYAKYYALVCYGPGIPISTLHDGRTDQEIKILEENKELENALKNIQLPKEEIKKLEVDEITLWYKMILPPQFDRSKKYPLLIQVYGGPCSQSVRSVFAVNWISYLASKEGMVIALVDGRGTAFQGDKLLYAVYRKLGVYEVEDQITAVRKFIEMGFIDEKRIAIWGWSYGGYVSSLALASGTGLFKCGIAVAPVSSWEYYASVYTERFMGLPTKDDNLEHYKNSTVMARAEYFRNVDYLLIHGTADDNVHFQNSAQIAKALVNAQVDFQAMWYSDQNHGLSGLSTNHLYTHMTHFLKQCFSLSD
Nature of the data set: Prodrug activation assessed as recombinant human FAP-alpha mediated (S)-((3S,5R,8R,9S,10S,11S,13R,14S,17R)-11,14-dihydroxy-10,13-dimethyl-12-oxo-17-(2-oxo-2H-pyran-5-yl)hexadecahydro-1H-cyclopenta[a]phenanthren-3-yl) 2-amino-3-(1H-indol-3-yl)propanoate formation at 40 umol/L after 6 hrs in presence of FAP-alpha inhibitor talabostat by UPLC-MS/MS analysis. The conditions noted are these: 40 µM. A digest of the protocol: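 Prodrug at 40 μmol/L incubated with rhFAPα at 0.45 μg/mL in 0.2 mL buffer at 37 °C for 6 h, with bufalin at 2 μmol/L as internal standard. Stopped with acetonitrile and spun at 18 000g for 15 min. Released active form measured by UPLC-MS/MS via peak-area ratio against a standard curve of 0.625–40 μmol/L.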

Data set [13] deals with T1, Prolyl endopeptidase FAP. Nature of the data set: Prodrug activation assessed as recombinant human FAP-alpha mediated (S)-((3S,5R,8R,9S,10S,11S,13R,14S,17R)-11,14-dihydroxy-10,13-dimethyl-12-oxo-17-(2-oxo-2H-pyran-5-yl)hexadecahydro-1H-cyclopenta[a]phenanthren-3-yl) 2-amino-3-(1H-indol-3-yl)propanoate formation by measuring intrinsic clearance at 40 umol/L […] by UPLC-MS/MS analysis. Conditions: 40 µM.

By LD50 is commonly meant the dose at which mortality reaches 50%. A high value points to lower toxicity. Usually IC50 stands for the concentration at which inhibition is half-maximal. A lower IC50 goes with inhibition by little substance.

Activity calls are given as the source filed them. The calls are words filed in the database; no cut-off is given here.

As for `C[C@]12CC[C@H](OC(=O)[C@H](Cc3c[nH]c4ccccc34)NC(=O)[C@@H]3CCCN3C(=O)CNC(=O)OCc3ccccc3)C[C@H]1CC[C@@H]1[C@@H]2[C@H](O)C(=O)[C@]2(C)[C@@H](c3ccc(=O)oc3)CC[C@]12O`, the Activity result with Mus musculus [1], in the data set with Mus musculus [2], in the data set on Mus musculus [3], in the data set on Mus musculus [5], with Mus musculus [6] and in the data set with Mus musculus [8] was “Non-Toxic” each time. In addition, in data set [4], the median lethal dose (LD50) at 4 h turned out to be 44 µmol/kg. Further, the selectivity ratio in [7] was determined as 6.5. The result in the data set with MDA-MB-231 [9] was Active. The compound further displayed an IC50 with MDA-MB-231 [10] of 24 nM. For the same compound, the “fold change (FC)” value with MDA-MB-231 [11] is reported as 5. Moreover, the Drug metabolism entry at Prolyl endopeptidase FAP [12] is reported as “Metabolite_Notdetected”. Besides, the CL on Prolyl endopeptidase FAP [13] turned out to be 65890 µL/min/mg.
